In ChEMBL document CHEMBL1149591, “QSAR studies and pharmacophore identification for arylsubstituted cycloalkenecarboxylic acid methyl esters with affinity for the human dopamine transporter” (Bioorg Med Chem, 2007):
pKi: −log10 of the molar value.

The compounds below were run against Sodium-dependent dopamine transporter (Homo sapiens, UniProt Q01959) (assay: Inhibition of human DAT expressed in COS1 cells). Settings: read-out: -Log Ki (converted).
Type: cell-based, COS-1
Procedure, shortened: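 COS-1 cells stably transfected with hDAT (pIRES, Blasticidin selection), grown in DMEM/10% FCS at 37 °C, 5% CO2. Membranes homogenized in 150 mM NaCl/50 mM Tris/20 mM EDTA, resuspended in PBSCM.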

Sequence of Sodium-dependent dopamine transporter (Q01959 whole entry): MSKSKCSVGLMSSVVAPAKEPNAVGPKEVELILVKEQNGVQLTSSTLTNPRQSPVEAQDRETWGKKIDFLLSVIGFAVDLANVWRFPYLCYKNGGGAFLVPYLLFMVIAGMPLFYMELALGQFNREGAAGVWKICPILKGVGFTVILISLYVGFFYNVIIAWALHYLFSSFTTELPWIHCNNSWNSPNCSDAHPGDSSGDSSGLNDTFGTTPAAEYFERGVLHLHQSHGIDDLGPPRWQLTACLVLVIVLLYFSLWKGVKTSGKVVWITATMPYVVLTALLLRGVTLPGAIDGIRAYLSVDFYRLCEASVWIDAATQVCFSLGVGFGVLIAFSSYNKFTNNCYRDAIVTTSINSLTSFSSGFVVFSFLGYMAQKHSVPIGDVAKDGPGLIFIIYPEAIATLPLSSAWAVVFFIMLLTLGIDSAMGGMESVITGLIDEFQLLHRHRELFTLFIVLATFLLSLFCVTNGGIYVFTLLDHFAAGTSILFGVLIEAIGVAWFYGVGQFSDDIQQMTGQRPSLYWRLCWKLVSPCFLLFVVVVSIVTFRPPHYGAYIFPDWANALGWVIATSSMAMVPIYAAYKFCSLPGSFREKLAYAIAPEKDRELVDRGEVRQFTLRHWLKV

Row | Structure (SMILES) | Ki [µM]
1 | COC(=O)C1=C(c2ccc(Cl)cc2Cl)C2CCC1C2 (stereo unspecified) | 22.9
2 | COC(=O)C1=C(c2ccc(Cl)cc2)C2CCC1O2 (stereo unspecified) | 18.2
3 | COC(=O)C1=C(c2ccc(Cl)cc2)C2CCC1N2 (stereo unspecified) | 26.9
4 | COC(=O)C1=C(c2cccc(Cl)c2)CCCC1 | 117
5 | COC(=O)C1=C(c2ccccc2)C2CCC1N2 (stereo unspecified) | 447
6 | COC(=O)C1=C(c2ccc(-c3ccccc3)cc2)C2CCC1N2 (stereo unspecified) | 24.5
7 | COC(=O)C1=C(c2ccc3ccccc3c2)C2CCC1N2 (stereo unspecified) | 1.74
8 | COC(=O)C1=C(c2ccc3ccccc3c2)CCC1 | 4.17
9 | COC(=O)C1=C(c2ccc(C(C)=O)cc2)CCC1 | 331
10 | COC(=O)C1=C(c2ccc3ccccc3c2)C2CCC1C2 (stereo unspecified) | 4.27
11 | COC(=O)C1=C(c2ccc(Cl)c(Cl)c2)C2CCC1C2 (stereo unspecified) | 6.76
12 | COC(=O)C1=C(c2ccc(-c3ccccc3)cc2)C2CCC1C2 (stereo unspecified) | 603
13 | COC(=O)C1=C(c2ccc(Cl)cc2)C2CCC1C2 (stereo unspecified) | 25.1
14 | COC(=O)C1=C(c2ccc3ccccc3c2)CCCC1 | 11.7
15 | COC(=O)C1=C(c2cccc(Cl)c2)C2CCC1C2 (stereo unspecified) | 105
16 | COC(=O)C1=C(c2cccc(Cl)c2)C2CCC1N2 (stereo unspecified) | 33.9
17 | COC(=O)C1=C(c2cccc(Cl)c2Cl)C2CCC1C2 (stereo unspecified) | 14.8
18 | COC(=O)C1=C(c2ccc(Cl)c(Cl)c2)CCC1 | 1.95
19 | COC(=O)C1=C(c2ccccc2)C2CCC1C2 (stereo unspecified) | 646
20 | COC(=O)C1=C(c2cccc(Cl)c2)CCC1 | 34.7
21 | COC(=O)C1=C(c2ccccc2Cl)C2CCC1C2 (stereo unspecified) | 372
22 | COC(=O)C1=C(c2ccc(Cl)c(Cl)c2)C2CCC1N2 (stereo unspecified) | 1.1

Same assay, conditions: read-out: Ki

Row | Structure (SMILES) | pKi
23 | COC(=O)C1=C(c2cc(C)c(C)cc2C)C2CCC1C2 (stereo unspecified) | 4.49
24 | COC(=O)C1=C(c2ccc(C)c(F)c2)C2CCC1C2 (stereo unspecified) | 4.25
25 | COC(=O)C1=C(c2ccc([N+](=O)[O-])cc2)C2CCC1N2 (stereo unspecified) | 4.17
26 | COC(=O)C1=C(c2cccc([N+](=O)[O-])c2)C2CCC1N2 (stereo unspecified) | 3.63
